Key:
[1] = melting temperature; fluorescence melt of hairpins on a sequencing array, two-state fit, raised by 9.35 °C to match UV melts; conditions: sodium 0.088 M
Procedure, shortened: (§1)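 Folding enthalpy and melting temperature were estimated with bootstrapped two-state fits and combined across four replicates by inverse-variance weighting, with fitted temperatures raised by 9.35 °C to match UV melts. The data were Cy3 fluorescence of library hairpins, with annealed Cy3 and quencher oligos, on a sequenced MiSeq flow cell in 50 mM Na-HEPES pH 8.0, 25 mM NaCl, imaged in 2.5 °C steps up to 60 °C and normalised to pre-quench Cy3 and control constructs.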

[2] = folding enthalpy; higher = less favourable; fluorescence melt of hairpins on a sequencing array, two-state fit; conditions: sodium 0.088 M
Procedure, shortened: as §1

Sequence	Tm [1]	folding enthalpy [2]
GGTGCGGGAAACCGTACC (((.(((....))).)))	58.1 °C	-44.7 kcal/mol
GCGTTCTACGC ((((...))))	58.2 °C	-22.5 kcal/mol
GTACGCGGAAACGCACAC ((..(((....)))..))	33.1 °C	-13.8 kcal/mol
GGCTGCGAAAGCAGGGCC ((((((....)))..)))	53.1 °C	-13 kcal/mol
GCGTCGGCACGC ((((....))))	56.4 °C	-10.7 kcal/mol
GATCTTCGAGAAGATC ((((((....))))))	50.8 °C	-42 kcal/mol
GCACAAGGAAACTCGTGC ((((.((....)).))))	43.8 °C	-31.4 kcal/mol
GATCATAGAAATGATC ((((((....))))))	41.7 °C	-29.4 kcal/mol
GATCAAACGTTGATC ((((((...))))))	39.5 °C	-28.1 kcal/mol
GGTATTCGAAAGAAACC (((.(((....))))))	31.7 °C	-16.9 kcal/mol
GATTTCGGAAACGAAATC (((((((....)))))))	58.1 °C	-41.2 kcal/mol
GTACACCGAAAGGTCTAC (((.(((....))).)))	30.9 °C	-15.3 kcal/mol
GCGGGGGCCGC ((((...))))	62.1 °C	-9.27 kcal/mol
GATCGGCGTTCCGATC ((((((....))))))	56.3 °C	-39.3 kcal/mol
GTACCTGGAAACAGGTGC (.(((((....))))).)	52.4 °C	-28.1 kcal/mol
GCGGAACGCCGC ((((....))))	58.4 °C	-9.84 kcal/mol
GACAGGGGAAACTCTGTC (((((.(....).)))))	48.1 °C	-35 kcal/mol
GGGGATGGAAACGTCTCC ((.((.(....).)).))	36.5 °C	-26 kcal/mol
GTAGTGGGAAACTGCTAC ((((..(....)..))))	36.8 °C	-23.4 kcal/mol
ACTCCGAAAGGAGT (((((....)))))	68.8 °C	-20.5 kcal/mol
GATCATAGTCATGATC ((((((....))))))	47.2 °C	-32.9 kcal/mol
GGGCACCGAAAGGTACCC (((.(((....))).)))	56.7 °C	-35.1 kcal/mol
GTCCCACCGAAAGGTGAC (((..(((....))))))	27 °C	-8.32 kcal/mol
GCCTGGCGAAAGCCAAGC ((.((((....)))).))	57.7 °C	-17.5 kcal/mol

Sequence	Tm [1]	folding enthalpy [2]
GGCACCGAAAGGTATGCC ((((((....)))..)))	51.6 °C	-25.1 kcal/mol
GTGGCAGGAAACTGCTGC (..((((....))))..)	44.2 °C	-17.4 kcal/mol
GGCATGACGAAAGTCGCC (((..(((....))))))	52.6 °C	-28.3 kcal/mol
GTTCGAGGAAACTCGAGC (.(((((....))))).)	49.8 °C	-21.7 kcal/mol
GAGGTCGGAAACAACCTC (((((.(....).)))))	41.2 °C	-28.8 kcal/mol
CGTACGGAAACGTTCACG ((((((....)))..)))	39 °C	-18.6 kcal/mol
GATCACTAGCGTGATC ((((((....))))))	55.1 °C	-41.8 kcal/mol
GGCCTGGGAAACTGGGCC ((((..(....)..))))	54.7 °C	-38 kcal/mol
ACTGTGAAAACAGT (((((....)))))	46.1 °C	-21.8 kcal/mol
GATCTAAAACTAGATC ((((((....))))))	31.1 °C	-21.1 kcal/mol
GCGACCGGTCGC ((((....))))	62 °C	-55.6 kcal/mol
GATCCAAATTGGATC ((((((...))))))	48.3 °C	-31.8 kcal/mol
GCATTTCGAAAGAAGTGC (((.(((....))).)))	51.4 °C	-45.6 kcal/mol
GCAACGGAAACGTTGC ((((((....))))))	68.3 °C	-32.6 kcal/mol
GGAAAAGGAAACTTTTCC (((((((....)))))))	52.7 °C	-39.6 kcal/mol
GATATCCGAAAGGAGATC (((.(((....))).)))	49.9 °C	-33.1 kcal/mol
GACTGCGAAAGCATGTC ((((((....))).)))	54.5 °C	-23.1 kcal/mol
GCTGGCACGAAAGTGAGC (((..(((....))))))	36.9 °C	-14.1 kcal/mol
GTTCACGAAAGTGTGAAC ((((((....)))..)))	47.3 °C	-25.7 kcal/mol
GTGTTCGAAAGAAGACAC ((((((....)))..)))	37.9 °C	-20.8 kcal/mol
GCGACAATTCGC ((((....))))	44.8 °C	-17.2 kcal/mol
GATCCGGACTCGGATC ((((((....))))))	59.2 °C	-49.4 kcal/mol
GAGCGCGAAAGCGGGCTC ((((((....)))..)))	67.9 °C	-16.2 kcal/mol
GAGTCAGGAAACTGGCTC (((.(((....))).)))	54.1 °C	-43.1 kcal/mol

Sequence	Tm [1]	folding enthalpy [2]
GACCAGCGAAAGCTGTC (((.(((....))))))	45 °C	-11.3 kcal/mol
GTTGCTCGAAAGAGTAAC (((.(((....))).)))	52.4 °C	-35.1 kcal/mol
GATCGACCAATCGATC ((((((....))))))	49 °C	-34.2 kcal/mol
GATCCGTAGCCGGATC ((((((....))))))	56.1 °C	-47.9 kcal/mol
GATCCCATTCGGGATC ((((((....))))))	62.1 °C	-38.7 kcal/mol
GTACCCTCGAAAGAGTAC (((..(((....))))))	25.2 °C	-10.6 kcal/mol
GGGTCGCCGAAAGGCCCC (((..(((....))))))	46.4 °C	-11.1 kcal/mol
GCAATCGGAAACGATCGC ((.((((....)))).))	47.2 °C	-36.4 kcal/mol
GATCACCCCAGTGATC ((((((....))))))	60 °C	-44.7 kcal/mol
GATCAGTTGTCTGATC ((((((....))))))	50.5 °C	-39.2 kcal/mol
GGAGGTGGAAACACTTCC (((.(((....))).)))	48.2 °C	-35.2 kcal/mol
GACAGAACGAAAGTTGTC (((..(((....))))))	36.8 °C	-28.2 kcal/mol
GTAATTCGAAAGAATAC (((.(((....))))))	32 °C	-15.2 kcal/mol
GATCTGCCCGCAGATC ((((((....))))))	59.7 °C	-46.4 kcal/mol
GCGATAGTCGC ((((...))))	52.5 °C	-14 kcal/mol
GTTGGAGGAAACCCCAAC (((((.(....).)))))	44.5 °C	-35.2 kcal/mol
GTTCACGAAAGTGTAAC ((((((....))).)))	38.7 °C	-18.8 kcal/mol
GGACAAGAAATTGTCC ((((((....))))))	55.3 °C	-37.4 kcal/mol
GTACTGGGAAACCAGTAC (((((((....)))))))	58.5 °C	-36.9 kcal/mol
GCTTCCGCGAAAGCGAGC (((..(((....))))))	35.5 °C	-11 kcal/mol
GCGTAGGGAAACCTGTGC ((..(((....)))..))	37.4 °C	-14.2 kcal/mol
GACCGTGGAAACACGACC (..((((....))))..)	28 °C	-10.8 kcal/mol

— the array DNA melting data of Ke et al. (doi:10.1101/2024.01.08.574731)
